# In ChEMBL document CHEMBL1124937 (J Med Chem, 1990):
# Tests used:
# [1] = target: Beta-2 adrenergic receptor (Mus musculus, UniProt P18762); experiment: Ki value was determined by accumulation of c-AMP in S-49 mouse lymphoma cells (Beta2).; type: cell-based
# Procedure, shortened: (§1)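 Antagonist Ki from in vitro inhibition of cyclic AMP accumulation, with cAMP quantified by radioimmunoassay. Cells were prepared as in the group's earlier work. Ki was calculated with the Cheng–Prusoff equation. The four single stereoisomers of each derivative, the stereoisomeric mixture and the parent drug were tested. Relative potency is given versus the parent drug.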
# Rattus norvegicus [2] = species on record: Rattus norvegicus; experiment: Biological activity in vitro, Ki value was determined by accumulation of c-AMP in rat fat cells (Beta1).; type: functional, cell-based; procedure, shortened: as §1
# Rattus norvegicus [3] = species on record: Rattus norvegicus; experiment: Relative potency(RP) was determined for the biological activity determined in rat fat cells (Beta1); type: functional
# Procedure, shortened: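 Rat fat cells (β1), prepared as previously described, were assayed in vitro for antagonist inhibition of cAMP accumulation, with cAMP measured by radioimmunoassay. Ki values were calculated with the Cheng–Prusoff equation. Potency is expressed relative to the progenitor drug, which was tested alongside the individual stereoisomers and the stereoisomeric mixture.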
# Chain of Beta-2 adrenergic receptor (P18762 whole entry): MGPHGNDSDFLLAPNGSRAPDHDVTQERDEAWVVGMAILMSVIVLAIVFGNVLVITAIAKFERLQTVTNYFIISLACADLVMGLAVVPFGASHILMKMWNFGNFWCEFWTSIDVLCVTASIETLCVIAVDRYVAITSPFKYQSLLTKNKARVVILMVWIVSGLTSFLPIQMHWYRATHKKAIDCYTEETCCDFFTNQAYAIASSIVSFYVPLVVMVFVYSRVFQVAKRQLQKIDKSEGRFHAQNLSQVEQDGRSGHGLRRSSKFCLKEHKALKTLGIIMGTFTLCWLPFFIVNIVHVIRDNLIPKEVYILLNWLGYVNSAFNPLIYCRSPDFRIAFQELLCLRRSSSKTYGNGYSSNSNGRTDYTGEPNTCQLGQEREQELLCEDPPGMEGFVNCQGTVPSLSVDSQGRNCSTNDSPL
Structure (SMILES),Ki [1] [nM],Ki (Rattus norvegicus [2]) [nM],Relative potency (Rattus norvegicus [3])
CC(CCCCC(=O)Nc1ccc(C(F)(F)F)cc1)NCC(O)COc1cccc2ccccc12 (stereo unspecified),78000,–,–
Cc1ccc(NC(=O)CCCCC(C)NCC(O)COc2cccc3ccccc23)cc1 (stereo unspecified),43300,–,–
CC(=O)Nc1ccc(OC[C@@H](O)CN[C@H](C)CCCCC(=O)Nc2ccc(C(F)(F)F)cc2)cc1,146,31,22.6
Cc1ccc(NC(=O)CCCC[C@@H](C)NC[C@H](O)COc2cccc3ccccc23)cc1,9070,–,–
CC(=O)Nc1ccc(OC[C@H](O)CN[C@@H](C)CCCCC(=O)Nc2ccc(C)cc2)cc1,9240,2620,0.267
CC(=O)Nc1ccc(OCC(O)CNC(C)CCCCC(=O)Nc2ccc(C)cc2)cc1 (stereo unspecified),1180,260,2.71
C[C@H](CCCCC(=O)Nc1ccc(C(F)(F)F)cc1)NC[C@@H](O)COc1cccc2ccccc12,130000,–,–
Cc1ccc(NC(=O)CCCC[C@@H](C)NC[C@@H](O)COc2cccc3ccccc23)cc1,195000,–,–
CC(=O)Nc1ccc(OC[C@H](O)CN[C@H](C)CCCCC(=O)Nc2ccc(C)cc2)cc1,53600,1990,0.351
C[C@H](CCCCC(=O)Nc1ccc(C(F)(F)F)cc1)NC[C@H](O)COc1cccc2ccccc12,45900,–,–
C[C@@H](CCCCC(=O)Nc1ccc(C(F)(F)F)cc1)NC[C@H](O)COc1cccc2ccccc12,39000,–,–
CC(=O)Nc1ccc(OC[C@@H](O)CN[C@@H](C)CCCCC(=O)Nc2ccc(C)cc2)cc1,15600,1580,0.442
C[C@@H](CCCCC(=O)Nc1ccc(C(F)(F)F)cc1)NC[C@@H](O)COc1cccc2ccccc12 (racemic),179000,–,–
CC(=O)Nc1ccc(OC[C@@H](O)CN[C@H](C)CCCCC(=O)Nc2ccc(C)cc2)cc1,810,260,2.71
CC(=O)Nc1ccc(OCC(O)CNC(C)C)cc1 (stereo unspecified) [PRACTOLOL],–,700,–
CC(=O)Nc1ccc(OC[C@H](O)CN[C@@H](C)CCCCC(=O)Nc2ccc(C(F)(F)F)cc2)cc1 (mixture of isomers),62000,6700,0.104
CC(=O)Nc1ccc(OC[C@H](O)CN[C@H](C)CCCCC(=O)Nc2ccc(C(F)(F)F)cc2)cc1,2170,240,2.92
CC(=O)Nc1ccc(OC[C@@H](O)CN[C@@H](C)CCCCC(=O)Nc2ccc(C(F)(F)F)cc2)cc1,2850,350,2
Cc1ccc(NC(=O)CCCC[C@H](C)NC[C@@H](O)COc2cccc3ccccc23)cc1 (racemic),195000,–,–
Cc1ccc(NC(=O)CCCC[C@H](C)NC[C@H](O)COc2cccc3ccccc23)cc1,41000,–,–
CC(=O)Nc1ccc(OCC(O)CNC(C)CCCCC(=O)Nc2ccc(C(F)(F)F)cc2)cc1 (stereo unspecified),390,130,7.8
